Test results: paper PMC8028158 (ACS Omega, 2021)
“Also recorded” adds a separate entry of the source.

Legend:
mouse TRPC6 = target: T1, mouse TRPC6 (Mus musculus, UniProt Q61143); test: Fluorescence Ca2+ assay, inhibition of HDM-activated TRPC6 in HEK293 cells; assay type: cell-based; settings: HEK293 cells with stable expression of mouse TRPC6
T1 sequence (Q61143 1-930): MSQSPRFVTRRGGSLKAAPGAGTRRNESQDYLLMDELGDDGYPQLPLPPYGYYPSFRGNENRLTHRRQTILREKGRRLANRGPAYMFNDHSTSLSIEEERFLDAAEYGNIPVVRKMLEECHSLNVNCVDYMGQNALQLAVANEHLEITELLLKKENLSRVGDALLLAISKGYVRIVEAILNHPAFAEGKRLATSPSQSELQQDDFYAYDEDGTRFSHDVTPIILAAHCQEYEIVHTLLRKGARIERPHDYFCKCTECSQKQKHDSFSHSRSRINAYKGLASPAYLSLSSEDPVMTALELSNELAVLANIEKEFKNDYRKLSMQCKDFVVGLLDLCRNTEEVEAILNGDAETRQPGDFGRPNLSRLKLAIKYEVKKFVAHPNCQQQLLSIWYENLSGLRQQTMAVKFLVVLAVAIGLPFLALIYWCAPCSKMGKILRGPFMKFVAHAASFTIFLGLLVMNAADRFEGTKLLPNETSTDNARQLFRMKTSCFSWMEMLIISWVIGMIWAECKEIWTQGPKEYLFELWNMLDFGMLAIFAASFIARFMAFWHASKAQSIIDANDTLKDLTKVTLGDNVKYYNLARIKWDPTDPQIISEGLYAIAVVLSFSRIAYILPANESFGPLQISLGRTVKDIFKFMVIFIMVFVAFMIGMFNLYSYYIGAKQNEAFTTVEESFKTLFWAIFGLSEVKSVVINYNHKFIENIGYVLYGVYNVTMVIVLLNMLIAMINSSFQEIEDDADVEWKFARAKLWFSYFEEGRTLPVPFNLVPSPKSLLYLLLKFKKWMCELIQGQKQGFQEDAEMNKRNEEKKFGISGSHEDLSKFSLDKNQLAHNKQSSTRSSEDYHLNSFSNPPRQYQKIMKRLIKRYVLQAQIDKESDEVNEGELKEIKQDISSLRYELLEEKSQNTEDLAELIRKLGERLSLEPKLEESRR
Summary of the method: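 HEK293 cells co-expressing mouse TRPC6 and the Gq/11-PLC-coupled M5 muscarinic receptor were loaded with Fluo-4. Cells were preincubated with test compound at various concentrations for 5 min, then HDM (10 μM) was added, and fluorescence was read in a microplate reader. Traces were expressed as ΔF over F0. IC50 came from a Hill fit of one experiment (N = 3).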

MKN-45 cells = test: MTT cell viability assay, MKN-45; assay type: cell-based, human; settings: read-out: IC50 cell proliferation, MKN-45; 72 h, MTT
Summary of the method: (§1)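 Cells were seeded at 2000 per well, incubated overnight and exposed to test compound for 72 h. MTT was added for 4 h, formazan was dissolved in DMSO and absorbance was read at 570 nm. Viability was normalized to untreated wells, giving mean ± SEM of three trials. IC50 was calculated from relative survival.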

AGS cells = test: MTT cell viability assay, AGS; assay type: cell-based, human; settings: read-out: IC50 cell proliferation, AGS; 72 h, MTT
Summary of the method: as §1

TRPC6 = target: T2, TRPC6 (Mus musculus, UniProt Q61143); settings: read-out: IC50 TRPC6; nonselective TRPC6 antagonist; cited from earlier work
T2 sequence (Q61143 1-930): T1 sequence (Q61143 1-930)

IC50 (MKN-45 cells) [µM]	IC50 (AGS cells) [µM]	SMILES	TRPC6 antagonistic potency (in words) (mouse TRPC6)	IC50 (TRPC6) [µM]
–	–	COc1cccc2sc(N(CCN(C)C)C(=O)c3ccc4ccccc4c3)nc12 [Compound 1r, N-(2-(dimethylamino)ethyl)-N-(4-methoxybenzo[d]thiazol-2-yl)-2-naphthamide]	No in vitro potency; also recorded: no antagonistic potency	–
15.3	37	COc1ccc(CCCOC(Cn2ccnc2)c2ccc(OC)cc2)cc1 (stereo not shown) [SKF-96365, 1H-Imidazole, 1-[2-(4-methoxyphenyl)-2-[3-(4-methoxyphenyl)propoxy]ethyl], reference compound]	–	4.9
